# Source: ChEMBL document CHEMBL4689842, “EUbOPEN Chemogenomics Library wave 1” (2021)
# Test system: U2OS
# Assay: Multiplex assay against U2OS
# Type: toxicity, cell-based
# Conditions: human
# How it was run: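 Values for tubulin, mitochondrial-mass and membrane-permeability phenotypes are per cents of cells with healthy nuclei. These cells were identified by CellPathfinder machine-learning gating of live cells that had been stained at seeding with Hoechst33342, BioTracker Green Microtubule Cytoskeleton Dye, MitoTracker Red and Annexin V Alexa Fluor 680 and imaged on a CQ1 microscope at 37°C and 5% CO2 after compound addition. The gating first set Hoechst high-intensity objects apart from normal cells, then split normal cells into healthy, pyknosed or fragmented nuclei, and pyknosed cells into mitotic or apoptotic.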
# [1] = 12 h, 1 µM, compound concentration 1 uM, replicate 1
# [2] = 12 h, 1 µM, compound concentration 1 uM, replicate 2
# [3] = 12 h, 10 µM, compound concentration 10 uM, replicate 1
# [4] = 12 h, 10 µM, compound concentration 10 uM, replicate 2
# [5] = 24 h, 1 µM, compound concentration 1 uM, replicate 1
# [6] = 24 h, 1 µM, compound concentration 1 uM, replicate 2
# [7] = 24 h, 10 µM, compound concentration 10 uM, replicate 1
# [8] = 24 h, 10 µM, compound concentration 10 uM, replicate 2
# [9] = 48 h, 1 µM, compound concentration 1 uM, replicate 1
# [10] = 48 h, 1 µM, compound concentration 1 uM, replicate 2
# [11] = 48 h, 10 µM, compound concentration 10 uM, replicate 1
# [12] = 48 h, 10 µM, compound concentration 10 uM, replicate 2
compound,measurement,setting,value
O=c1cc(N2CCOCC2)oc2c(-c3cccc4c3sc3ccccc34)cccc12,Population Apoptotic (%),[1],35%
same,Population Fragmented Nuclei (%),[1],12%
same,Population Healthy Nuclei (%),[1],76%
same,Population Hoechst High Intensity Objects (%),[1],7%
same,Population Membrane Permeable-Phenotype (%),[1],2%
same,Population Mitochondria Different-Phenotype (%),[1],10%
same,Population Mitotic Cells (%),[1],65%
same,Population Normal (%),[1],92%
same,Population Pyknosed Nuclei (%),[1],11%
same,Population Tubulin-Different-Phenotype (%),[1],10%
same,Total Cell Count,[1],120
same,Population Apoptotic (%),[2],100%
same,Population Fragmented Nuclei (%),[2],15%
same,Population Healthy Nuclei (%),[2],77%
same,Population Hoechst High Intensity Objects (%),[2],10%
same,Population Mitochondria Different-Phenotype (%),[2],6%
same,Population Mitotic Cells (%),[2],0%
same,Population Normal (%),[2],90%
same,Population Pyknosed Nuclei (%),[2],6%
same,Population Tubulin-Different-Phenotype (%),[2],14%
same,Total Cell Count,[2],79
same,Population Apoptotic (%),[3],52%
same,Population Fragmented Nuclei (%),[3],20%
same,Population Healthy Nuclei (%),[3],47%
same,Population Hoechst High Intensity Objects (%),[3],4%
same,Population Membrane Permeable-Phenotype (%),[3],24%
same,Population Mitochondria Different-Phenotype (%),[3],73%
same,Population Mitotic Cells (%),[3],47%
same,Population Normal (%),[3],95%
same,Population Pyknosed Nuclei (%),[3],32%
same,Population Tubulin-Different-Phenotype (%),[3],100%
same,Total Cell Count,[3],190
same,Population Apoptotic (%),[4],31%
same,Population Fragmented Nuclei (%),[4],19%
same,Population Healthy Nuclei (%),[4],45%
same,Population Hoechst High Intensity Objects (%),[4],16%
same,Population Membrane Permeable-Phenotype (%),[4],23%
same,Population Mitochondria Different-Phenotype (%),[4],90%
same,Population Mitotic Cells (%),[4],68%
same,Population Normal (%),[4],83%
same,Population Pyknosed Nuclei (%),[4],34%
same,Population Tubulin-Different-Phenotype (%),[4],95%
same,Total Cell Count,[4],70
same,Population Apoptotic (%),[5],25%
same,Population Fragmented Nuclei (%),[5],14%
same,Population Healthy Nuclei (%),[5],74%
same,Population Hoechst High Intensity Objects (%),[5],7%
same,Population Membrane Permeable-Phenotype (%),[5],4%
same,Population Mitochondria Different-Phenotype (%),[5],7%
same,Population Mitotic Cells (%),[5],75%
same,Population Normal (%),[5],92%
same,Population Pyknosed Nuclei (%),[5],10%
same,Population Tubulin-Different-Phenotype (%),[5],7%
same,Total Cell Count,[5],118
same,Population Apoptotic (%),[6],60%
same,Population Fragmented Nuclei (%),[6],11%
same,Population Healthy Nuclei (%),[6],82%
same,Population Hoechst High Intensity Objects (%),[6],6%
same,Population Membrane Permeable-Phenotype (%),[6],9%
same,Population Mitochondria Different-Phenotype (%),[6],9%
same,Population Mitotic Cells (%),[6],40%
same,Population Normal (%),[6],93%
same,Population Pyknosed Nuclei (%),[6],6%
same,Population Tubulin-Different-Phenotype (%),[6],15%
same,Total Cell Count,[6],86
same,Population Apoptotic (%),[7],60%
same,Population Fragmented Nuclei (%),[7],16%
same,Population Healthy Nuclei (%),[7],27%
same,Population Hoechst High Intensity Objects (%),[7],7%
same,Population Membrane Permeable-Phenotype (%),[7],22%
same,Population Mitochondria Different-Phenotype (%),[7],93%
same,Population Mitotic Cells (%),[7],40%
same,Population Normal (%),[7],92%
same,Population Pyknosed Nuclei (%),[7],55%
same,Population Tubulin-Different-Phenotype (%),[7],97%
same,Total Cell Count,[7],242
same,Population Apoptotic (%),[8],66%
same,Population Fragmented Nuclei (%),[8],14%
same,Population Healthy Nuclei (%),[8],21%
same,Population Hoechst High Intensity Objects (%),[8],6%
same,Population Membrane Permeable-Phenotype (%),[8],50%
same,Population Mitochondria Different-Phenotype (%),[8],70%
same,Population Mitotic Cells (%),[8],33%
same,Population Normal (%),[8],94%
same,Population Pyknosed Nuclei (%),[8],63%
same,Population Tubulin-Different-Phenotype (%),[8],70%
same,Total Cell Count,[8],86
same,Population Apoptotic (%),[9],43%
same,Population Fragmented Nuclei (%),[9],7%
same,Population Hoechst High Intensity Objects (%),[9],5%
same,Population Membrane Permeable-Phenotype (%),[9],3%
same,Population Mitochondria Different-Phenotype (%),[9],8%
same,Population Mitotic Cells (%),[9],56%
same,Population Normal (%),[9],94%
same,Population Pyknosed Nuclei (%),[9],18%
same,Population Tubulin-Different-Phenotype (%),[9],9%
same,Total Cell Count,[9],127
same,Population Apoptotic (%),[10],18%
same,Population Fragmented Nuclei (%),[10],16%
same,Population Healthy Nuclei (%),[10],73%
same,Population Hoechst High Intensity Objects (%),[10],4%
same,Population Membrane Permeable-Phenotype (%),[10],12%
same,Population Mitochondria Different-Phenotype (%),[10],12%
same,Population Mitotic Cells (%),[10],81%
same,Population Normal (%),[10],95%
same,Population Pyknosed Nuclei (%),[10],9%
same,Population Tubulin-Different-Phenotype (%),[10],18%
same,Total Cell Count,[10],103
same,Population Apoptotic (%),[11],81%
same,Population Fragmented Nuclei (%),[11],30%
same,Population Healthy Nuclei (%),[11],5%
same,Population Hoechst High Intensity Objects (%),[11],13%
same,Population Membrane Permeable-Phenotype (%),[11],55%
same,Population Mitochondria Different-Phenotype (%),[11],88%
same,Population Mitotic Cells (%),[11],19%
same,Population Normal (%),[11],86%
same,Population Pyknosed Nuclei (%),[11],63%
same,Population Tubulin-Different-Phenotype (%),[11],77%
same,Total Cell Count,[11],305
same,Population Apoptotic (%),[12],80%
same,Population Fragmented Nuclei (%),[12],22%
same,Population Healthy Nuclei (%),[12],25%
same,Population Hoechst High Intensity Objects (%),[12],12%
same,Population Membrane Permeable-Phenotype (%),[12],50%
same,Population Mitochondria Different-Phenotype (%),[12],83%
same,Population Mitotic Cells (%),[12],20%
same,Population Normal (%),[12],87%
same,Population Pyknosed Nuclei (%),[12],52%
same,Population Tubulin-Different-Phenotype (%),[12],58%
same,Total Cell Count,[12],116
